# A selection: hits, their analogues and other compounds. The true share with any hit is near 2%.
# PABP1 MLLE inh – inhibitors of microRNA-mediated deadenylation, human PABP1 MLLE binding | P11940 | actives 0.36% (n = 360,000) | AID 588489 | GST-MLLE / FITC-PAM2 fluorescence polarization | inhibition, % at 20 µM; in the data active = inhibition above about 35%, passing the limit was not always enough;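 also: plate controls were DMSO wells with GST-MLLE for no effect and wells lacking GST-MLLE protein for full effect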
# DNA FID counter – counter-screen for HCV NS3 helicase inhibitors: DNA intercalator displacement | DNA fluorescent intercalator displacement, fluorescence | inhibition, % at 7.9 µM | AID 1845 | actives 0.17% (n = 290,000); in the data active = inhibition above about 37%;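 also: 0% = vehicle and 100% = reference compound; higher means more ethidium bromide displaced from hairpin DNA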
# eIF4H inh – inhibitors of RNA binding by human eIF4H; Q15056; eIF4H fluorescence polarization binding assay; inhibition, % at 35 µM; actives 0.94% (n = 290,000); AID 2012;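 also: calls also rest on retests at 20 µM and on dose response follow-up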
# HCV core dimer – HCV core protein dimerization inhibition; TR-FRET GST/Flag-core106 dimerization, 1536-well; inhibition, % at 5 µM; actives 0.33% (n = 300,000);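 active = inhibition above the mean of all tested compounds plus 3 SD, set per screening campaign, cut at about 45% in these data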
#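 Material: GST/Flag-tagged HCV core106 proteins. Incubation: 4 h, 22.5 °C incubation. Read-out basis: inhibition (%) from 671 over 617 nm ratio. Measured by: TR-FRET, excitation 340 nm, emission 617 and 671 nm.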
# PABP FP inh – PABP-poly(A) binding inhibition | actives 1% (n = 290,000) | PABP-poly(A) RNA binding, fluorescence polarization | inhibition, % at 35 µM;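 also: calls also rest on retests at 20 µM and on dose response follow-up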
# NS3 helicase inh – inhibitors of Hepatitis C virus NS3 helicase. NS3 helicase DNA unwinding, Cy5 molecular beacon fluorescence. AID 1800. inhibition, % at 10.9 µM. actives 0.56% (n = 290,000);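 active = inhibition above the mean of all tested compounds plus 3 SD, set per campaign, cut at about 35% in these data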;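 also: 0% = DMSO wells and 100% = thioflavine S control wells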
#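 Assay system: hepatitis C virus NS3 helicase domain fragment enzyme. Also added: annealed dual-labelled DNA beacon duplex, ATP-started. Timing: 1 h reaction at 25 °C, ATP-initiated. Technique: Cy5 fluorescence at 0 and 60 min, beacon hairpin quenching. Evaluation: % inhibition of unwinding. Replication: one well per compound.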
# * hit, by the source's call; ? = inconclusive; nt = no result given; + = active, no number; ! = repeats disagree. Unless noted, no rule for the calls is given here.
SMILES,PABP1 MLLE inh,DNA FID counter,eIF4H inh,HCV core dimer,PABP FP inh,NS3 helicase inh
O=Cc1coc2c(ccc3ccccc32)c1=O,nt,13,6,22,16,35
CCc1nnc(NC(=O)CSc2ccc(-c3ccco3)nn2)s1,-3,-15,95*,13,+,18
CC1CN(C(=S)NC(=O)c2ccc([N+](=O)[O-])cc2)CC(C)O1 (stereo unspecified),-25,1,-4,2,3,3
O=C(O)C(CCCCNS(=O)(=O)c1ccc(F)cc1)NS(=O)(=O)c1ccc(F)cc1 (stereo unspecified),-14,-24,96*!,4,71*!,5
COc1ccc(CN2CCC[C@]3(N[C@H](c4ccccc4)[C@@H]4C(=O)N(C)C(=O)[C@@H]43)C2=O)cc1,8,nt,nt,nt,nt,nt
CC(C)CC(C(=O)Nc1oc(-c2ccccc2)c(-c2ccccc2)c1C#N)N1C(=O)c2ccccc2C1=O (stereo unspecified),-1,-15,6,76*,5,2
CNc1cc(C)nc(N2CCOCC2)n1,3,-1,92*,3,39,3
OC[C@@H]1CN(Cc2ccco2)C[C@H](n2cnc3c(NCc4ccncc4)ncnc32)O1,-8,nt,nt,nt,nt,nt
O=C(CSc1ccc(-c2ccco2)nn1)NCc1ccccc1,32,-6,97*,7,6.9*,9
COc1cccc(CNC(=O)c2cc3c(cc2Cl)N2CCCCCC2=NS3(=O)=O)c1,-18,nt,nt,1,nt,nt
COc1ccc(C)cc1-n1nnnc1SCC(=O)NC(=O)NCc1ccco1,-42,-13,72*,8,31,1
O=C(Nc1ccccc1Cl)c1ccc2nccnc2c1,4,-3,-2,4,-1,13
N#Cc1ccc2c(=O)n(-c3ccccc3)sc2c1,39*,nt,nt,nt,nt,nt
O=C(NC1CC1)c1sc2ccccc2c1Cl,-2,-7,-2,-4,-5,-3
CCc1cccc(NC(=O)CCS(=O)(=O)c2ccc(Br)cc2)c1,-8,-15,81*,-92,24,-10
COc1ccc(-n2nc(C(=O)NCc3ccco3)c3c4ccccc4n(C)c3c2=O)cc1,8,-1,2.8*,23,89*,3
CC(=O)C1=C(c2ccccc2)NC(=O)NC1c1ccccc1 (stereo unspecified),4,-5,-1,1,-1,-6
COc1ccc(OC)c(C=NNC(=O)c2ccccc2NS(=O)(=O)c2cccs2)c1,1,nt,nt,nt,nt,nt
Cc1cc(/C=C2/C(=N)N3C(c4ccccc4)=CSC3=NC2=O)c(C)n1-c1ccccc1,-29,-2,90*,45,25*,15
N=c1c(C(=O)NCc2ccc(F)cc2)cc2c(=O)n3ccccc3nc2n1CC1CCCO1 (stereo unspecified),-15,11,-4,4,-8,30
Cc1cccc(C(=O)NCCC(=O)Nc2nc(C)c(Cc3ccc4c(c3)OCO4)s2)c1,-9,-6,+,2,77*,3
Cn1nc(C(C)(C)C)cc1C(=O)N1CCCC(c2cc(C(=O)NCc3ccccc3)no2)C1 (stereo unspecified),-3,nt,nt,nt,nt,nt
O=C(c1ccc(Br)c(S(=O)(=O)N2CCOCC2)c1)N1CCN(C/C=C/c2ccccc2)CC1,8,nt,nt,nt,nt,nt
S=c1[nH]c2ccccc2n2c(=S)[nH]nc12,41*,-11,3,-39,12,7
O=C(Nc1cccc(Oc2ccccc2)c1)c1ccc(-n2cncn2)c2ccoc12,-5,nt,nt,nt,nt,nt
SMILES,PABP1 MLLE inh,DNA FID counter,eIF4H inh,HCV core dimer,PABP FP inh,NS3 helicase inh
O=C(/C=C/c1ccc(Br)o1)OCc1nc2ccsc2c(=O)[nH]1,-1,nt,nt,75*,nt,nt
Cc1ccc(/C=N/NC(=O)c2cccc(NC(=O)c3ccccc3C)c2)o1,-4,-20,-2,9,13,2
CCOC(=O)C1=C(C)N=c2s/c(=C/c3ccc(OCC(=O)O)cc3)c(=O)n2C1c1ccc(SC)cc1 (stereo unspecified),-129,13,63*,nt,43*,29
CC1=C(C(=O)N(C(C)C)C(C)C)CC(CC(=O)NCCCCc2ccccc2)C(=O)N1Cc1ccc(F)cc1 (stereo unspecified),-6,nt,nt,nt,nt,nt
COc1cc(/C=N\Nc2ccc([N+](=O)[O-])cc2)ccc1OCC(=O)Nc1ccc(C)c(C)c1,7,0,?,nt,55*,-1
C/C(=N\NC(=O)c1ccc(NS(=O)(=O)c2cccs2)cc1)c1ccc(Cl)cc1,-4,-2,1,2,-1,18
O=C1C=CC(=Nc2cccc3c2C(=O)c2ccccc2-3)O1,56*,nt,nt,nt,nt,nt
CCOc1ccccc1NC(=O)CSc1nc(N)c(C#N)cc1C#N,-10,-4,12,45,-6,25
CCC1CCCCN1CCCNC(=O)Cn1ncn2nc(-c3ccc(OC)cc3)cc2c1=O (stereo unspecified),8,24,0,-6,-20,3
CC(=O)Nc1ccc(/C=C/c2noc(-c3ccccc3O)n2)cc1,-15,-10,-1,3,-8,-12
Cc1c(CCC(=O)NCCCn2ccnc2)c(=O)oc2c(C)c3occ(C(C)(C)C)c3cc12,-11,38*,0,-5,-1,8
Nc1nnnn1/N=C/c1cc(Cl)ccc1O,49*,-5,20,0,21,-12
COc1ccc(CCNC(=O)c2cc3c(=O)n4ccccc4nc3n(CCCN3CCOCC3)c2=N)cc1,-10,48*,-2,10,12,-17
CCc1ccc(/C=C2\SC(=S)N(CCCC(=O)NC3=NCCS3)C2=O)cc1,4,nt,nt,nt,nt,nt
CCOC(=O)C1=C(O)/C(=C/c2ccc(CNC(=O)C(=O)Nc3ccc(C)cc3)o2)N=C1C,-17,-9,103*,40,119,11
Cc1cccc(N(CC(=O)NCc2ccco2)S(=O)(=O)c2ccccc2)c1,-7,nt,nt,nt,nt,nt
Cc1ccc(/C(O)=C2\C(=O)C(=O)N(c3cc(C)on3)C2c2cccc(Br)c2)cc1 (stereo unspecified),-4,-32,4,7,10,23
O=c1c2ccccc2nc2n1C(CBr)CS2 (stereo unspecified),24,2,-7,-6,6,-8
COC(=O)CCCC1=CC2=CC(=O)C(C)(OC(=O)c3cccs3)C(=O)C2=CN1c1ccc(OC)cc1 (stereo unspecified),2,nt,59,20,34*,nt
CCOC(=O)c1cc2c(=O)n3ccccc3nc2n(Cc2ccco2)c1=NC(=O)c1ccccc1OC,3,-17,51*,11,24,10
c1cc2c3c(cccc3c1)NC1(CCCCCC1)N2,1,3,34,52*,-6,-8
CCOC(=O)c1cccc(-n2cccc2/C=C2\NC(=O)N(CC(=O)O)C2=O)c1,-1,nt,nt,nt,nt,nt
COc1ccc(C(=O)O)cc1NC(=S)NC(=O)CSc1ccc(Cl)cc1,40*,-18,-13,-1,-8,13
